Measured values published in ChEMBL document CHEMBL3826885, “Similarities and differences in affinity and binding modes of tricyclic pyrimido- and pyrazinoxanthines at human and rat adenosine receptors” (Bioorg Med Chem, 2016).
Values after ≈ are worked out from the molar mass of the structure shown.

Columns and labels:
[1] = Solubility of compound in water at 20 degC by UV-spectroscopic analysis; type: physicochemical
Outline: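 Suspensions were boiled 5 min, left overnight at 20 °C, and filtered. Filtrates were diluted 10-80-fold in MeOH and read by UV in MeOH/H2O (90% v/v). Concentration came from standard curves of seven concentrations from 10^-3 to 10^-1 mg/mL, using linear regression of two neighbouring points and multiplying by the dilution.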

[2] = molecular target: Adenosine receptor A2a (Rattus norvegicus, UniProt P30543); assay: Displacement of [3H]MSX2 from adenosine receptor A2a in rat brain striatal membranes; type: cell membranes, Membrane
Sequence of Adenosine receptor A2a (Rattus norvegicus, UniProt P30543) (P30543 whole entry): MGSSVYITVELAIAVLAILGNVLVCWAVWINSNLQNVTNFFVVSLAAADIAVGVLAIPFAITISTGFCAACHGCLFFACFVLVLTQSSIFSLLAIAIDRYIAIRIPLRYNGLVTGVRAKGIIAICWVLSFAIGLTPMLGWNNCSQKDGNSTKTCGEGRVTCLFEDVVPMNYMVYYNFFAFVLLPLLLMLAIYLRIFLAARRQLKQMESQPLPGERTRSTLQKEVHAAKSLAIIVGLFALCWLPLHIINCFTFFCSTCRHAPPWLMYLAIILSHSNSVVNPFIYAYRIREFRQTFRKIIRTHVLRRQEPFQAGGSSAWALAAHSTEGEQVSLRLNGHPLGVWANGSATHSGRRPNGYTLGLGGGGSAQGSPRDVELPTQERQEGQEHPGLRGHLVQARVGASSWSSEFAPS
Outline: (§1)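 Native rat receptors: A1 in brain cortical membranes with [3H]CCPA, A2A in brain striatal membranes, from frozen unstripped rat brains. Compounds were first screened at a single high concentration in three independent experiments. Active compounds then had full inhibition curves over at least 3 orders of magnitude of concentration.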

[3] = molecular target: T1, Adenosine receptor A3 (Rattus norvegicus) (UniProt P28647); assay: Displacement of [3H]NECA from recombinant rat adenosine receptor A3 expressed in CHO cell membranes at 1 uM
T1 sequence (whole entry): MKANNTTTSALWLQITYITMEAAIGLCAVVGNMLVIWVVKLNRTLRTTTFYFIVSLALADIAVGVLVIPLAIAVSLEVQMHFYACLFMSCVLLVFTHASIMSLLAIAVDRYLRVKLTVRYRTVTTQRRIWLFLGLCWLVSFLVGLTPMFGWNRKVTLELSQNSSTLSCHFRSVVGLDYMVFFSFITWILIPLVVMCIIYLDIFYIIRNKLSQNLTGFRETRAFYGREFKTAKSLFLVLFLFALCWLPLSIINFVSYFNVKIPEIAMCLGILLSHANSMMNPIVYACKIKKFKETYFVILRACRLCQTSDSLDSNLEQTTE
Outline: (§2)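 Membranes came from CHO cells expressing recombinant receptors (human A1, A2A, A2B, A3; rat A2B, A3). Radioligands were [3H]CCPA for A1 and [3H]PSB-11 or [3H]NECA for A3. A single high concentration was screened first, in three experiments for A1/A2A and two for A2B/A3. Full inhibition curves spanning at least 3 log units were run for potent compounds.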

[4] = molecular target: Adenosine receptor A2a (Rattus norvegicus) (UniProt P30543); assay: Displacement of [3H]MSX2 from Adenosine receptor A2a in rat brain striatal membranes at 1 uM; type: cell membranes; conditions: Membrane; outline: as §1
Sequence of Adenosine receptor A2a (Rattus norvegicus) (P30543 whole entry): as the sequence (P30543 whole entry) above

[5] = molecular target: T2, Adenosine receptor A2b (Homo sapiens) (UniProt P29275); assay: Displacement of [3H]PSB-603 from recombinant human adenosine receptor A2b expressed in CHO cell membranes at 1 uM; outline: as §2
T2 sequence (whole entry): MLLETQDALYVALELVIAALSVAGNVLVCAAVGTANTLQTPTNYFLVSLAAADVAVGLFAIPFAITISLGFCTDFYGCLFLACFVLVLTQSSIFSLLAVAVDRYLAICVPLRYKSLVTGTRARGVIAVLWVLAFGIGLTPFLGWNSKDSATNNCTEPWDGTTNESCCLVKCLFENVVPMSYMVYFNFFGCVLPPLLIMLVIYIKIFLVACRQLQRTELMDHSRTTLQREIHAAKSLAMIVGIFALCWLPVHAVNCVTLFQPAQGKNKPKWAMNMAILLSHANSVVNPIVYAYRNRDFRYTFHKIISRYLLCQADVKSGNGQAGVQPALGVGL

[6] = molecular target: T3, Adenosine receptor A3 (Homo sapiens) (UniProt P0DMS8); assay: Displacement of [3H]PSB11 from recombinant human adenosine receptor A3 expressed in CHO cell membranes at 1 uM; outline: as §2
T3 sequence (whole entry): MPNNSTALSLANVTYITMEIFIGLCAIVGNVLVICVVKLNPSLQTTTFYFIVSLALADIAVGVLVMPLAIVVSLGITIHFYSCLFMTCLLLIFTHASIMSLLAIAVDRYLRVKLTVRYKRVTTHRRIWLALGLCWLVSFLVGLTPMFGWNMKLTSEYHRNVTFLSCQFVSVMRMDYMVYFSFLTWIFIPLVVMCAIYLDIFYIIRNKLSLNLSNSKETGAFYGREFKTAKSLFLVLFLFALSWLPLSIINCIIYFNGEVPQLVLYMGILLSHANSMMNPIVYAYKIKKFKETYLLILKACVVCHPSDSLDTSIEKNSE

[7] = molecular target: T4, Adenosine receptor A1 (Rattus norvegicus, UniProt P25099); assay: Displacement of [3H]CCPA from adenosine receptor A1 in rat brain cortical membranes; type: cell membranes
T4 sequence (P25099 whole entry): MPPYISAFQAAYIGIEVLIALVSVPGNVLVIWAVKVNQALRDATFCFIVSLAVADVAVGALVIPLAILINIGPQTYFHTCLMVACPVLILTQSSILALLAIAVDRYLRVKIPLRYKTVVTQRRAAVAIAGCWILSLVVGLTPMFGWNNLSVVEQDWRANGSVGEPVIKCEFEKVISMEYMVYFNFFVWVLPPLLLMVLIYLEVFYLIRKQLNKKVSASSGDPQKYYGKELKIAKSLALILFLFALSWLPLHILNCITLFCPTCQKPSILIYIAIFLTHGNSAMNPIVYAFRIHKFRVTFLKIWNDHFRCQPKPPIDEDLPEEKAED
Outline: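 Native rat receptors: A1 in brain cortical membranes with [3H]CCPA, A2A in brain striatal membranes, from frozen unstripped rat brains. Compounds were first screened at a single high concentration in three independent experiments.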

[8] = molecular target: T5, Adenosine receptor A2a (Homo sapiens, UniProt P29274); assay: Displacement of [3H]MSX2 from recombinant human adenosine receptor A2a expressed in CHO cell membranes; outline: as §2
T5 sequence (P29274 whole entry): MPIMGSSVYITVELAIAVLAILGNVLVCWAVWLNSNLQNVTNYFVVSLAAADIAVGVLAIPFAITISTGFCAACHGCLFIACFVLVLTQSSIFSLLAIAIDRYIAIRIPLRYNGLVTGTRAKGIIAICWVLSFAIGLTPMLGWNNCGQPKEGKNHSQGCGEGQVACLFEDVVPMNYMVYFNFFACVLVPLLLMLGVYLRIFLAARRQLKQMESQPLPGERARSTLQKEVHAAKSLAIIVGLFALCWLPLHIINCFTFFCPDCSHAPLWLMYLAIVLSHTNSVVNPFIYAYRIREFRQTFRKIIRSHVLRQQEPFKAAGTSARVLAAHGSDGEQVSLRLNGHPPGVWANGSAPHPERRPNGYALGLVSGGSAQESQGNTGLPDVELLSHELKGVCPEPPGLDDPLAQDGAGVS

[9] = molecular target: T6, Adenosine receptor A1 (Homo sapiens) (UniProt P30542); assay: Displacement of [3H]CCPA from recombinant human adenosine receptor A1 expressed in CHO cell membranes at 1 uM; outline: as §2
T6 sequence (whole entry): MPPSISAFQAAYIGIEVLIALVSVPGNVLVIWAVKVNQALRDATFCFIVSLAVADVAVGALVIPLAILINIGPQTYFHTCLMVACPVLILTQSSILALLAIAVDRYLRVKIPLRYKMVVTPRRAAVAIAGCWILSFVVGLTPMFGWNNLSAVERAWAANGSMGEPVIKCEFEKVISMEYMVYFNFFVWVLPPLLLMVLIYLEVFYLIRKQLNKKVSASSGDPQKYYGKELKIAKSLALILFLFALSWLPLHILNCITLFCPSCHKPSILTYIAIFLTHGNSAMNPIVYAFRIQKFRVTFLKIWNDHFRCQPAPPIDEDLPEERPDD

[10] = molecular target: T7, Adenosine receptor A1 (Rattus norvegicus) (UniProt P25099); assay: Displacement of [3H]CCPA from adenosine receptor A1 in rat brain cortical membranes at 1 uM; type: cell membranes; outline: as §1
T7 sequence (whole entry): T4 sequence (P25099 whole entry)

[11] = molecular target: T8, Adenosine receptor A2b (Rattus norvegicus) (UniProt P29276); assay: Displacement of [3H]PSB-603 from recombinant rat adenosine receptor A2b expressed in CHO cell membranes at 1 uM; outline: as §2
T8 sequence (whole entry): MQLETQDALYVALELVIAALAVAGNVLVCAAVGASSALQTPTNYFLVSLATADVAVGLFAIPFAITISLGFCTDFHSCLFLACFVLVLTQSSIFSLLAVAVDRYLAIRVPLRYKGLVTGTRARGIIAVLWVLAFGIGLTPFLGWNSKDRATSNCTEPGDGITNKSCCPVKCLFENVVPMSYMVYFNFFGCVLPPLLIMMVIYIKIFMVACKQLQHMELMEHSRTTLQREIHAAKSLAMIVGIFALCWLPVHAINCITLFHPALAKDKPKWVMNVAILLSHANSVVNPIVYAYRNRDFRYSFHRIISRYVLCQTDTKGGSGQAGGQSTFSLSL

[12] = molecular target: T9, Adenosine receptor A3 (Homo sapiens, UniProt P0DMS8); assay: Displacement of [3H]PSB-11 from recombinant human adenosine receptor A3 expressed in CHO cell membranes
T9 sequence (P0DMS8 whole entry): T3 sequence (whole entry)

[13] = molecular target: T10, Adenosine receptor A2b (Rattus norvegicus, UniProt P29276); assay: Displacement of [3H]PSB-603 from recombinant rat adenosine receptor A2b expressed in CHO cell membranes
T10 sequence (P29276 whole entry): T8 sequence (whole entry)
Outline: (§3)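 Membranes came from CHO cells expressing recombinant receptors (human A1, A2A, A2B, A3; rat A2B, A3). Radioligands were [3H]CCPA for A1 and [3H]PSB-11 or [3H]NECA for A3. A single high concentration was screened first, in three experiments for A1/A2A and two for A2B/A3.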

[14] = molecular target: T11, Adenosine receptor A2b (Homo sapiens, UniProt P29275); assay: Displacement of [3H]PSB-603 from recombinant human adenosine receptor A2b expressed in CHO cell membranes; outline: as §3
T11 sequence (P29275 whole entry): T2 sequence (whole entry)

[15] = molecular target: T12, Adenosine receptor A3 (Rattus norvegicus, UniProt P28647); assay: Displacement of [3H]NECA from recombinant rat adenosine receptor A3 expressed in CHO cell membranes; outline: as §3
T12 sequence (P28647 whole entry): T1 sequence (whole entry)

[16] = molecular target: T13, Adenosine receptor A1 (Homo sapiens, UniProt P30542); assay: Displacement of [3H]CCPA from recombinant human adenosine receptor A1 expressed in CHO cell membranes; outline: as §2
T13 sequence (P30542 whole entry): T6 sequence (whole entry)

[17] = molecular target: T5, Adenosine receptor A2a; assay: Displacement of [3H]MSX2 from recombinant human adenosine receptor A2a expressed in CHO cell membranes at 1 uM; outline: as §2
[18] = molecular target: T7, Adenosine receptor A1 (Rattus norvegicus); assay: Displacement of [3H]CCPA from adenosine receptor A1 in rat brain cortical membranes at 10 uM; type: cell membranes; conditions: 10 uM; outline: as §1
[19] = molecular target: T5, Adenosine receptor A2a; assay: Antagonist activity at human adenosine receptor A2a expressed in CHO cell membranes assessed as inhibition of NECA-induced cAMP accumulation incubated for 15 mins in presence of [3H]cAMP by liquid scintillation counting; type: functional
Outline: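 Stably transfected CHO cells (human A2A or A2B) grown in DMEM-F12 with 10% FCS at 37 °C, 5% CO2. The cells were seeded at 200,000/well, washed after 24 h and held 2 h in HBSS (pH 7.3) with 1 U/ml adenosine deaminase. Ro20-1724 was added to 40 µM final for 15 min, then NECA dilutions ± one fixed test concentration in 2.5% DMSO, in duplicate.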

Row | Structure (SMILES) | solubility [1] [µg/mL] | Ki [2] [nM] | inhibition [3] [%] | inhibition [4] [%] | inhibition [5] [%] | inhibition [6] [%] | Ki [7] [nM] | Ki [8] [nM] | inhibition [9] [%] | inhibition [10] [%] | inhibition [11] [%] | Ki [12] [nM] | Ki [13] [nM] | Ki [14] [nM] | Ki [15] [nM] | Ki [16] [nM] | inhibition [17] [%] | inhibition [18] [%] | Kb [19] [nM]
1 | COc1ccc(N2CCCn3c2nc2c3c(=O)n(C)c(=O)n2C)cc1 | 51 (≈ 149 µM) |  |  |  |  |  |  |  |  |  |  |  |  |  |  |  |  |  | 
2 | CCCCn1c(=O)c2c(nc3n2CCCN3c2ccc(OCCN(CC)CC)cc2)n(CCCC)c1=O |  | 1460 | 16 | 49 | 6 | 44 | 137 | 1010 | 30 | 55 | 6 | > 1000 | > 1000 | > 1000 | > 1000 | 1190 | 54 |  | 
3 | Cn1c(=O)c2c(nc3n2CCN(CCc2ccc(OCCN4CCOCC4)cc2)C3)n(C)c1=O |  | 11500 |  |  | 4 | 3 | > 10000 |  |  |  |  | > 1000 |  | > 1000 |  |  |  | 22 | 
4 | COc1ccc(CCN2CCCn3c2nc2c3c(=O)n(C)c(=O)n2C)cc1 | 63 (≈ 171 µM) |  |  |  |  |  |  |  |  |  |  |  |  |  |  |  |  |  | 
5 | Cn1c(=O)c2c(nc3n2CCCN3CCc2ccc(O)cc2)n(C)c1=O |  |  |  |  |  |  |  |  |  |  |  |  |  |  |  |  |  |  | 2220
6 | CCN(CC)CCOc1ccc(CCN2CCn3c(nc4c3c(=O)n(C)c(=O)n4C)C2)cc1 |  | 7850 |  |  | 19 | 0 | > 10000 |  |  |  |  | > 1000 |  | > 1000 |  |  |  | 42 | 
7 | CCCn1c(=O)c2c(nc3n2CCCN3c2ccc(OCCN3CCCC3)cc2)n(CCC)c1=O |  | > 1000 | 10 | 28 | 10 | 20 | 175 | 2380 | 22 | 53 | 4 | > 1000 | > 1000 | > 1000 | > 1000 | 1990 | 10 |  | 
8 | CCCCn1c(=O)c2c(nc3n2CCCN3c2ccc(OCCN3CCCCC3)cc2)n(CCCC)c1=O |  | 1480 | 20 | 49 | 41 | 48 | 127 | 921 | 42 | 65 | 9 |  | > 1000 | > 1000 | > 1000 | 713 | 53 |  | 
9 | CCn1c(=O)c2c(nc3n2CCCN3CCc2ccc(O)cc2)n(CC)c1=O |  | 271 | 19 | 80 | 42 |  |  | 2180 | 20 | 14 | 14 |  |  | > 500 |  | 2020 | 30 |  | 
10 | CCCn1c(=O)c2c(nc3n2CCCN3c2ccc(OCCN(CC)CC)cc2)n(CCC)c1=O | 260 (≈ 539 µM) | 1790 |  | 51 | 22 | 20 | 567 |  |  | 30 |  | > 1000 |  | > 1000 |  |  |  |  | 
11 | CCCCn1c(=O)c2c(nc3n2CCCN3c2ccc(OCCN3CCCC3)cc2)n(CCCC)c1=O |  | 989 | 20 | 49 | 34 | 48 | 72 | 666 | 41 | 69 | 15 |  | > 1000 | > 1000 | > 1000 | 658 | 68 |  | 
12 | CCCCn1c(=O)c2c(nc3n2CCCN3c2ccc(OCCN(C)C)cc2)n(CCCC)c1=O | 255 (≈ 528 µM) | 1050 | 15 | 47 | 40 | 38 | 56 | 1030 | 43 | 72 | 9 | > 1000 | > 1000 | > 1000 | > 1000 | 539 | 52 |  | 
